# Assay outcomes: PubChem BioAssay, Johns Hopkins Ion Channel Center
# hERG rescue = hERG rescue from dofetilide block, primary screen, cell-based, CHO-hERG, FluxOR thallium flux, dofetilide IC70. 310,000 compounds, 0.51% hits. activation (rescue from dofetilide block), less the hit threshold, % at 10 µM. AID 1511, 2009. dofetilide IC70 present;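 active = activation above the mean of controls blocked by dofetilide plus 5 SD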;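 also: thallium influx through hERG after potassium depolarization seen as dye fluorescence rise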
# KCNK3 inh = human KCNK3 channel inhibitors, primary screen, CHO cells, FluxOR thallium flux, B-score; FluxOR fluorescence; active compounds read low; B-score at 10 µM; 340,000 compounds, 0.84% hits; AID 602410, 2012;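 active = B-score under library mean minus 4 SD, starting fluorescence ratio at most library mean plus 5 SD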;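 also: more negative B-score means stronger inhibition of thallium flux through KCNK3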
# Target sequence (O14649 whole entry, looked up): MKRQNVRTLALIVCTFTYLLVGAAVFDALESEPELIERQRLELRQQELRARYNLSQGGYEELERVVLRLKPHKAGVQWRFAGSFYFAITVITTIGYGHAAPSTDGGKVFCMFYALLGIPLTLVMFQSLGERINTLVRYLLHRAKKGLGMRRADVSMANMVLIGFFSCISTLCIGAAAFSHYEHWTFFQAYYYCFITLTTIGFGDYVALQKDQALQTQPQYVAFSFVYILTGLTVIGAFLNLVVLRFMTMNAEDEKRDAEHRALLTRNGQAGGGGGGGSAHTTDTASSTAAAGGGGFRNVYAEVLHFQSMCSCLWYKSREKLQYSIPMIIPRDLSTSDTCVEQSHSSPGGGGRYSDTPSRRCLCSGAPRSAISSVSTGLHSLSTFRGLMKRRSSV
# KCNQ1 act = potentiators or activators of KCNQ1 channel, primary screen, cell-based, thallium flux, high-throughput; B-score at 10 µM; Potassium voltage-gated channel subfamily KQT member 1 (Homo sapiens), P51787; 310,000 compounds, 0.35% hits; AID 2648, 2010; CHO-K1 KCNQ1, thallium flux FluxOR fluorescence; active compounds read high;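 active = fluorescence ratio B-score, a plate-corrected score, at least three library SD, with initial intensity B-score within 5 SD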
#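 Material: CHO-K1 cells stably expressing KCNQ1. Medium: assay buffer for compound exposure, DMSO matched across wells. Reagent: K+/Tl+ depolarizing stimulus. Compound dosing: single-concentration screen. Times: 37 °C overnight plating, 90-min dark dye load, 20-min compound pretreatment. Technique: FluxOR Tl+ flux fluorescence.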
# KCNK9 block = KCNK9 potassium channel inhibitors, primary screen, HEK293 cells, thallium flux; B-score at 10 µM; 310,000 compounds, 1.2% hits; FluxOR thallium flux fluorescence; active compounds read low;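 active = ratio B-score over 3 SD below the library mean, with starting fluorescence within 5 SD of its mean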;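 also: negative B-score means less thallium flux so channel inhibition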
# KCNQ1 block = inhibitors of human KCNQ1 channel, primary screen, cell-based, thallium flux, high-throughput. Potassium voltage-gated channel subfamily KQT member 1 (Homo sapiens), P51787. CHO-K1 KCNQ1, FluxOR thallium flux fluorescence; active compounds read high. B-score at 10 µM. 310,000 compounds, 1.3% hits. AID 2642, 2010;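 active = compounds whose thallium flux B-score, printed positive for inhibition, exceeds three library SD while starting fluorescence stays within three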;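 also: channel opened by potassium depolarization with thallium stimulus after 20 min compound exposure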
# The depositor's hits bear a star; i = inactive; / = not tested or not shown. Compounds with a hit are over-represented: about 3.1% of the library has one in this group of screens.
SMILES,hERG rescue,KCNK3 inh,KCNQ1 act,KCNK9 block,KCNQ1 block
COc1ccc(-c2cc(-c3ccccc3)[n+](C)c(-c3ccccc3)c2)cc1,-28,i,i,i,12*
CN1CCN(c2ccc([N+](=O)[O-])c3no[n+]([O-])c23)CC1,-36,i,i,i,10*
O=C(Cn1cc(C(=O)c2ccccc2)c2ccccc21)NCc1ccco1,-8,i,i,-9*,i
CCOC(=O)c1c(NS(=O)(=O)c2ccccc2)n(CCCOC)c2nc3ccccc3nc12,8.4*,i,i,i,i
CN(C)S(=O)(=O)c1cc(NC(=O)COC(=O)Cc2ccccc2)ccc1Cl,-5,i,i,i,6*
O=[N+]([O-])c1ccc(-c2ccccc2)c([As](=O)(O)O)c1,-10,i,i,i,i
N#CCP(=S)(c1ccccc1)c1ccccc1,-5,i,i,i,i
Cc1ccc(S(=O)(=O)NC(Cc2cnc[nH]2)C(=O)O)cc1 (centres undefined),10*,i,i,i,i
Cc1ccsc1/C=C1\C(=O)NC(=S)N(C)C1=O,-3,i,i,i,8*
CC1([N+](=O)[O-])COP(=O)(Nc2ccc(Cl)cc2)OC1 (centres undefined),/,i,/,/,/
Nc1ccccc1-[n+]1c(-c2ccccc2)cc(-c2ccccc2)cc1-c1ccccc1,-17,i,i,i,7*
CCCn1c(C)cc(C=O)c1C,5.6*,i,i,i,i
COc1ccc(C(=O)C2CCCN(C3CSCCSC3)C2)c(OC)c1 (centres undefined),-8,i,i,i,i
CCOc1ccc(-n2c(O)c(N=Nc3ccc([N+](=O)[O-])cc3)c(=O)[nH]c2=O)cc1,-3,i,i,i,i
CC(C)(C)c1ccc(CSc2cnn(C(C)(C)C)c(=O)c2Cl)cc1,-15,i,i,i,11*
C/C(=N\N1CCCCCC1)c1c(O)n(-c2ccc(C)cc2)c(=O)[nH]c1=O,-3,i,i,i,i
Cc1nonc1OCCNCCNc1ccc([N+](=O)[O-])c2cccnc12,-13,i,i,i,i
Cc1ccccc1-[n+]1c(-c2ccccc2)cc(-c2ccccc2)cc1-c1ccccc1,-41,i,i,i,10*
CNc1cc(Cl)c2nonc2c1[N+](=O)[O-],-24,i,i,i,10*
C=Cc1cc(OC)c2c(c1)c(=O)oc1c2cc(OC)c2c(O)ccc(C3OC(C)C(O)C(C)(O)C3O)c21 (centres undefined),/,i,/,/,/
COc1cc2c(cc1OC)C13CCN4CC5=CCOC6CC(=O)N2C1C6C5C3C4 (centres undefined) (tested in a mixture with another compound),/,i,/,/,/
CC1CCN(C(CC(=O)c2ccccc2)C(=O)c2ccccc2)CC1 (centres undefined),/,-9.1*,/,/,/
COc1ccc(OC)c(N2C(=O)/C(=C/c3ccco3)C(=O)NC2=S)c1,8.4*,/,i,i,i
CSc1ccc(CN2CCN(C(=O)Cc3ccccc3)CC2)cc1,-1,i,i,i,i
Cc1cccc(C)c1NC1=NCCCCS1,-2,i,i,i,i
SMILES,hERG rescue,KCNK3 inh,KCNQ1 act,KCNK9 block,KCNQ1 block
CCCCn1c(=O)c(C(=O)NCc2ccccc2Cl)c(O)c2ccccc21,-1,i,i,i,i
C[n+]1c(-c2ccccc2)cc(CCCCc2cc(-c3ccccc3)[n+](C)c(-c3ccccc3)c2)cc1-c1ccccc1,-21,i,i,i,7*
CNC(C)(C)Cc1ccccc1,/,i,/,/,/
Oc1ccccc1-[n+]1c(-c2ccccc2)cc(-c2ccccc2)cc1-c1ccccc1,-43,i,i,i,14*
O=C(Nc1ccccc1)c1cccn(Cc2ccccc2)c1=O,-11,i,i,i,i
COc1ccc(/C=C2\C(=O)NC(=S)N(C)C2=O)cc1C,-10,i,i,i,i
CC(=O)OC1CCC2(/C=N/O)C(=CCC3C4CCC(=O)C4(C)CCC32)C1 (centres undefined),-11,i,i,i,i
O=C1NC(=O)C2(Cc3ccccc3N3CCCC32)C(=O)N1c1ccccc1 (centres undefined),-15,i,i,i,i
Nc1ccc(-c2ccccc2)cc1,/,i,/,/,/
CCCC/C(=N\O)c1c[nH]c2ccccc12,1,i,i,-7.5*,i
CCC(=NCc1cc(OC)cc(OC)c1)c1c(O)[nH]c(=O)[nH]c1=O,-11,i,i,i,i
Cc1ccc(-c2cc(-c3ccccc3)cc(-c3ccccc3)[n+]2-c2ccc(C(=O)O)cc2)cc1,-3,i,i,i,i
CN1C(=O)/C(=C/c2ccc(Cl)s2)C(=O)NC1=S,5.2*,i,i,i,i
C/C(=N\NC(=O)c1ccccc1O)c1c(O)n(C2CCCCC2)c(=O)[nH]c1=O,-15,i,i,i,6*
CNc1ccc2oc(C[C@H]3O[C@@]4(CC[C@H]3C)O[C@H]([C@H](C)C(=O)c3ccc[nH]3)[C@H](C)C[C@H]4C)nc2c1C(=O)O,-5,i,38*,i,i
COc1cccc(-n2c(C)nc3ccccc3c2=O)c1,0,i,i,i,i
CN1c2ccc([N+](=O)[O-])cc2CC2(C(=O)NC(=O)N(c3ccc(Br)cc3)C2=O)C1c1ccccc1 (centres undefined),-5,i,i,i,6*
NC(N)=N/N=C/c1ccc(N(c2ccccc2)c2ccccc2)cc1,-33,i,i,i,7*
Oc1c(Br)cc(-c2ccccc2)cc1Br,/,i,/,/,/
[O-]c1ccccc1-[n+]1c(-c2ccccc2)cc(-c2ccccc2)cc1-c1ccccc1,-41,i,i,-7.4*,6*
CCCCn1c(=O)c(C(=O)NCc2ccccc2)c(O)c2ccccc21,-2,i,i,i,8*
Cn1c(O)c(/C=C/C=Nc2ccccc2)c(=O)n(C)c1=O,-11,i,i,i,i
OCCOCCO,/,i,/,/,/
C1CCC2S[C@H]3CCCCC3NC2C1 (some centres undefined),5.3*,i,i,i,i
OCC1CN1C1CCCCC1 (centres undefined),/,i,/,/,/
Cc1cc([N+](=O)[O-])c(Cl)cc1NC(=O)C(C)C,-4,i,i,i,i
COCCCn1c(N)c(C(=O)OCCOC)c2nc3ccccc3nc21,-4,i,i,i,i
